Broadly, the pKi is the negative decadic logarithm of the Ki, by convention in mol/L. As usually defined, the inhibition is the share of the control response that was lost under treatment. One may read the Km as the concentration of substrate that gives half-maximal velocity.

pKi: −log10 of the molar value. Calls of active or inactive are those of the source. The calls are words filed in the database; no cut-off is given here. Bounds are passed on as bounds.

Assay [1] has as its system Geobacillus stearothermophilus. Nature of the assay: Inhibition of Bacillus stearothermophilus alpha-glucosidase in acetate buffer at pH 6.8 at 1 mM. In short, it runs like this:
(§1)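 Commercial glycosidases were preincubated with varied inhibitor amounts for 15 min at 37 °C in 50 mM acetate buffer: pH 5.0 for the β-glucosidases and β-galactosidase, pH 6.8 for α-glucosidase. The matching p-nitrophenyl glycoside was then added, and the reaction was stopped with 0.5 M Na2CO3. p-Nitrophenol was read at 405 nm. Ki came from Lineweaver–Burk plots, and percent inhibition was also scored at 1 mM inhibitor.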

Assay [2] concerns the target T1, Beta-galactosidase (Aspergillus oryzae) (UniProt Q2U7N3).
T1 sequence (whole entry): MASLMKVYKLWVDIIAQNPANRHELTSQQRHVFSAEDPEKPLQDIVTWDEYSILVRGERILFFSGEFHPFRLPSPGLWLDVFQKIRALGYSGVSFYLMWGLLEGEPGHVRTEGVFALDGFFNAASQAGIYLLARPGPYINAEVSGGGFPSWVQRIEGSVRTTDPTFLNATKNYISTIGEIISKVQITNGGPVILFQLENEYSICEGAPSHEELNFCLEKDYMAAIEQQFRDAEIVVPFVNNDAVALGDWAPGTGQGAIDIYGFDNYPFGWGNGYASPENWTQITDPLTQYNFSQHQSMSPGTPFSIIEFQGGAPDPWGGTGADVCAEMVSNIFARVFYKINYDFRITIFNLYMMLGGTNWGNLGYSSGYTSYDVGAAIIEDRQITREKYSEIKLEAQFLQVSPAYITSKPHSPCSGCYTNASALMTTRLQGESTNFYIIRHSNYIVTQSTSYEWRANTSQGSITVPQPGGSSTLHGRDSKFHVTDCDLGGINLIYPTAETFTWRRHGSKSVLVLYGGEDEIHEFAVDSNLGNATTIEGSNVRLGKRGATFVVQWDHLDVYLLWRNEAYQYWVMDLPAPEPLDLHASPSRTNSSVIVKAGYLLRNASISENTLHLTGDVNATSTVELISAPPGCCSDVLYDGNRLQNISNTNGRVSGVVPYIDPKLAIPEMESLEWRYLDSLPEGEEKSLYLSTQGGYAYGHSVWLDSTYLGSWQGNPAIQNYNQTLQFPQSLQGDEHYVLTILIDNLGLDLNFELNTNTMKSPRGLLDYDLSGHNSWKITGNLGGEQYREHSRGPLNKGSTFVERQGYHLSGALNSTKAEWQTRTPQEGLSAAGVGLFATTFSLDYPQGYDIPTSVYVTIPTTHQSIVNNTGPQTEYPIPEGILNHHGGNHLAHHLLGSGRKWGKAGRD
Nature of the assay: Inhibition of Aspergillus oryzae beta-galactosidase in acetate buffer at pH 5.0 at 1 mM. An outline of the steps: as §1

Assay [3] can be described thus: Inhibition of Aspergillus niger beta-glucosidase in acetate buffer at pH 5.5. In short, it runs like this: (§2)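 Aspergillus niger β-glucosidase was preincubated with inhibitor for 15 min at 37 °C before the p-nitrophenyl glucoside was added. Buffers were 25 mM acetate at pH 4.5–5.5 and 25 mM Bis-Tris at pH 6.0. The reaction was stopped with 0.5 M Na2CO3, and released p-nitrophenol was read at 405 nm. Ki was derived from Lineweaver–Burk plots.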

A further assay has as its system Prunus dulcis. The experiment in a line: Inhibition of Almond beta-glucosidase in acetate buffer at pH 5.0 at 1 mM. In short, it runs like this: as §1
Assay [4] is described as follows: Inhibition of Aspergillus niger beta-glucosidase in acetate buffer at pH 6.0.
The nature of assay [5]: Inhibition of Aspergillus niger beta-glucosidase in acetate buffer at pH 4.5. In short, it runs like this:
as §2

Assay [6] in a line: Inhibition of Aspergillus niger beta-glucosidase in acetate buffer at pH 5.0. In short, it runs like this: as §1
The nature of assay [7]: Activity of leaf opening factor beta-glucosidase at pH 4.5. In short, it runs like this:
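Purified leaf-opening factor β-glucosidase (LOFG) from L. cuneata leaves, assayed in 25 mM acetate pH 4.5 with potassium lespedezate at four substrate levels. The semicarbazone of the released α-keto acid was trapped with 1 mM semicarbazide and quantified by RP-HPLC after 2 h at 37 °C. Km was taken from a Lineweaver–Burk plot.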

Assay [8] in a line: Binding affinity to leaf opening factor beta-glucosidase relative to potassium lespedezate. Set-up: unit not given here. An outline of the steps: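 Purified LOFG was added to 25 mM acetate pH 4.5 containing 1 mM of each substrate analog, preincubated at 37 °C. The mixture was incubated 2 h at 37 °C, then stopped with 0.1 M Tris-HCl pH 9.0, bringing the pH to 8.0. The released aglycon was quantified by RP-HPLC, and activity was expressed relative to potassium lespedezate.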

Consider `OCC(=Nc1ccc(O)cc1)N[C@@H]1O[C@H](CO)[C@@H](O)[C@H](O)[C@H]1O`, for which the result in assay [1] and in assay [2] was inactive. For the same compound, the pKi in assay [3] is 5.88; in assay [4], 5.39; in assay [5], 5.46; in assay [6], 5.89. For the same compound, in the assay with Prunus dulcis, the inhibition was below 90%.

Take `O=C(O)/C(=C\c1ccc(O)cc1)O[C@@H]1O[C@H](CO)[C@@H](O)[C@H](O)[C@H]1O`: the Km in assay [7] stood at 548 µM.

As to `O=C(O)C(Cc1ccc(O)cc1)O[C@@H]1O[C@H](CO)[C@@H](O)[C@H](O)[C@H]1O` (stereo partly drawn), the Activity in [8] is 26.

Regarding `O=C(O)/C(=C\c1ccc(O)cc1)O[C@@H]1O[C@H](CO)[C@H](O)[C@H](O)[C@H]1O`, the Activity in assay [8] is 0.

Consider `O=C(O)/C(=C/c1ccc(O)cc1)O[C@@H]1O[C@H](CO)[C@@H](O)[C@H](O)[C@H]1O`, for which, in assay [8], the Activity was 0.

Take `O=C(O)/C(=C/c1ccc(O)cc1)O[C@@H]1O[C@H](CO)[C@H](O)[C@H](O)[C@H]1O`: in [8], the Activity was found to be 0.

As to `OC/C(=C\c1ccc(O)cc1)N[C@@H]1O[C@H](CO)[C@@H](O)[C@H](O)[C@H]1O`, in assay [8], the Activity was determined as 113.

For the origin of these results see ChEMBL document CHEMBL1142422, “Affinity purification and characterization of a key enzyme responsible for circadian rhythmic control of nyctinasty in Lespedeza cuneata L” (Bioorg Med Chem, 2008).
